# Legend:
# [1] = Concentration required for growth inhibition of taxol resistant human lymphoblastic leukemic cell line (CCRF-CEM/taxol) was determined; assay type: functional, cell-based
# How it was run: (§1)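 Drug-resistant human lymphoblastic leukemia sublines (vinblastine-resistant CCRF-CEM/VBL; taxol-resistant CCRF-CEM/taxol). Growth inhibition measured by XTT assay after 72 h incubation, reported as IC50.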
# [2] = test system: HCT-116; experiment: Concentration required for growth inhibition of human HCT116 colon tumor cell line […] was determined; assay type: functional, cell-based
# [3] = test system: A549; experiment: Concentration required for growth inhibition of […] was determined; assay type: functional, cell-based; details: Homo sapiens
# [4] = test system: CCRF-CEM; experiment: Concentration required for growth inhibition of human lymphoblastic leukemic cell line (CCRF-CEM) was determined; assay type: functional, cell-based
# How it was run: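 Leukemic CCRF-CEM cells and their vinblastine-resistant (CCRF-CEM/VBL) and taxol-resistant (CCRF-CEM/taxol) sublines were incubated for 72 h. Growth inhibition was read by XTT assay and expressed as IC50. For the resistant sublines, fold resistance was calculated relative to the parent CCRF-CEM IC50.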
# [5] = test system: Mus musculus; experiment: Average change in body weight of mice bearing human mammary carcinoma (MX-1) xenograft on 14th day of administration (dose = 1-2 mg/kg); assay type: functional
# How it was run: (§2)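 Nude mice (n = 3) bearing human MX-1 mammary carcinoma xenografts (Day 0). Intravenous treatment started on D11, when tumors were 80–120 mm3, at 1–2 mg/kg on a Q3D × 7 schedule. Body weight was taken as total body weight minus tumor weight. Animals with excessive tumor burden (>3500 mm3) were sacrificed.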
# [6] = test system: Mus musculus; experiment: Average change in body weight of mice bearing human mammary carcinoma (MX-1) xenograft on 17th day of administration (dose = 1-2 mg/kg); assay type: functional; how it was run: as §2
# [7] = test system: Mus musculus; experiment: Average change in body weight of mice bearing human mammary carcinoma (MX-1) xenograft on 20th day of administration (dose = 1-2 mg/kg); assay type: functional; how it was run: as §2
# [8] = test system: Mus musculus; experiment: Average change in body weight of mice bearing human mammary carcinoma (MX-1) xenograft on 23th day of administration (dose = 1-2 mg/kg); assay type: functional; how it was run: as §2
# [9] = test system: Mus musculus; experiment: Average change in body weight of mice bearing human mammary carcinoma (MX-1) xenograft on 26th day of administration (dose = 1-2 mg/kg); assay type: functional; how it was run: as §2
# [10] = Average tumor size of human mammary carcinoma (MX-1) xenograft in mice on 17th day of administration (dose = 1-2 mg/kg); assay type: organism-based; details: mouse, in vivo
# How it was run: (§3)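 Human MX-1 breast carcinoma xenografts in nude mice (n = 3) with tumors established on Day 0. Dosing was iv, 1–2 mg/kg Q3D × 7, beginning D11 at tumor size 80–120 mm3. Tumor size was tracked in mm3, and mice were sacrificed when tumors exceeded 3500 mm3.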
# [11] = Average tumor size of human mammary carcinoma (MX-1) xenograft in mice on 20th day of administration (dose = 1-2 mg/kg); assay type: organism-based; details: mouse, in vivo; how it was run: as §3
# [12] = Average tumor size of human mammary carcinoma (MX-1) xenograft in mice on 23th day of administration (dose = 1-2 mg/kg); assay type: organism-based; details: mouse, in vivo; how it was run: as §3
# [13] = Concentration required for growth inhibition of vinblastine resistant human lymphoblastic leukemic cell line (CCRF-CEM/VBL) was determined; assay type: functional, cell-based; how it was run: as §1
SMILES,IC50 [1] [nM],IC50 [2] [nM],IC50 [3] [nM],IC50 [4] [nM],IC50 [13] [nM],other results
OCc1cc(Nc2c3ccccc3nc3ccccc23)cc(OCCN(CCCl)CCCl)c1,30,5.5,5.6,7,7.5,Weight [5]: 1.2 g; Weight [6]: -1.4 g; Weight [7]: -3 g; Weight [8]: -3 g; Weight [9]: -3.9 g; T/C [10]: 0.37; T/C [11]: 0.17; T/C [12]: 0.14
ClCCN(CCCl)CCOc1cccc(Nc2c3ccccc3nc3ccccc23)c1,,,,90,,
ClCCN(CCCl)CCOc1ccc(Nc2c3ccccc3nc3ccccc23)cc1,60,,,20,60,
Cc1cccc2c(Nc3ccc(OCCN(CCCl)CCCl)cc3)c3cccc(C(=O)NCCN(C)C)c3nc12,,,,770,,
Nc1cc(CO)cc(Nc2c3ccccc3nc3ccccc23)c1,600,,47,750,1600,
Cc1cccc2c(Nc3cccc(OCCN(CCCl)CCCl)c3)c3cccc(C(=O)NCCN(C)C)c3nc12,,,,3,,
CC(=O)O[C@H]1C(=O)[C@@]2(C)[C@H]([C@H](OC(=O)c3ccccc3)[C@]3(O)C[C@H](OC(=O)[C@H](O)[C@@H](NC(=O)c4ccccc4)c4ccccc4)C(C)=C1C3(C)C)[C@]1(OC(C)=O)CO[C@@H]1C[C@@H]2O [PACLITAXEL],140,2.6,2.9,1.5,1620,
CC[C@]1(O)C[C@@H]2CN(CCc3c([nH]c4ccccc34)[C@@](C(=O)OC)(c3cc4c(cc3OC)N(C)[C@H]3[C@@](O)(C(=O)OC)[C@H](OC(C)=O)[C@]5(CC)C=CCN6CC[C@]43[C@@H]65)C2)C1 [VINBLASTINE],29,8.7,9.9,1.2,540,

# — ChEMBL document CHEMBL1137839, “Potent antitumor N-mustard derivatives of 9-anilinoacridine, synthesis and antitumor evaluation” (Bioorg Med Chem Lett, 2004)
